Data taken from ChEMBL document CHEMBL2346617, “Euryspongins A-C, three new unique sesquiterpenes from a marine sponge Euryspongia sp” (Bioorg Med Chem Lett, 2013).
The source made the active and inactive calls. The calls are words filed in the database; no cut-off is given here.

What was measured:
Jurkat = assay: Antiproliferative activity against human Jurkat cells at 45 uM; type: functional, cell-based
How it was run: (§1)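 Proliferation of human cancer cell lines HCT-15 (colon) and Jurkat (T-cell lymphoma) was tested at a single concentration of 45 μM per compound.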

[1] = target: T1, Tyrosine-protein phosphatase non-receptor type 1 (Homo sapiens) (UniProt P18031); assay: Inhibition of PTP1B (unknown origin) at 35 to 40 uM
T1 sequence (whole entry): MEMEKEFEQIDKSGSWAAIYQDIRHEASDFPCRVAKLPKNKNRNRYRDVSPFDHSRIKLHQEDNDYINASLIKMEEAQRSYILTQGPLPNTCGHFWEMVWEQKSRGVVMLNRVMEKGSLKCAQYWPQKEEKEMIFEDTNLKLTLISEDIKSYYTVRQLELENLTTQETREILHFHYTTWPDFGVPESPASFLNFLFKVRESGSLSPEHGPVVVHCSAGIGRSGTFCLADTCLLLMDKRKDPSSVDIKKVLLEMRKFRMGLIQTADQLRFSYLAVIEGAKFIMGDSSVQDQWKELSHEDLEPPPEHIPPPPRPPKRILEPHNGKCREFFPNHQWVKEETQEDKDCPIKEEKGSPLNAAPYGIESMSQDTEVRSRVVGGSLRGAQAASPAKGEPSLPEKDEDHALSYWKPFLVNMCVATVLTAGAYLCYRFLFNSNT

HCT-15 = assay: Antiproliferative activity against human HCT15 cells at 45 uM; type: functional, cell-based; how it was run: as §1
[2] = target: T2, Tyrosine-protein phosphatase non-receptor type 1 (Homo sapiens, UniProt P18031); assay: Inhibition of PTP1B (unknown origin)
T2 sequence (P18031 whole entry): T1 sequence (whole entry)

| inhibition [1] | IC50 [2] [µM] | Structure (SMILES) | inhibition (Jurkat) | inhibition (HCT-15) |
| --- | --- | --- | --- | --- |
| inactive | – | CC1=C[C@@H]2CC(C)(C)[C@H]1C[C@H](O)c1ccoc12 (relative stereo) | inactive | inactive |
| inactive | – | CC1=C[C@@H]2CC(C)(C)[C@H]1C[C@H](O)C1=CC(=O)O[C@@H]12 (relative stereo) | inactive | inactive |
| – | 3.6 | CC1=C[C@@H]2CC(C)(C)[C@H]1/C=C\c1ccoc12 (relative stereo) [REL-DEHYDROEURYSPONGIN A] | inactive | inactive |
| inactive | – | CO[C@]12OC(=O)C=C1[C@@H](O)C[C@H]1C(C)=C[C@@H]2CC1(C)C (relative stereo) | inactive | inactive |
